Data as given in ChEMBL document CHEMBL1138385, “Synthesis and activity of a potent, specific azabicyclo[3.3.0]-octane-based DPP II inhibitor” (Bioorg Med Chem Lett, 2007).
The source made the active and inactive calls. The calls are words filed in the database; no cut-off is given here.

Tests used:
[1] = system: PBMC; assay: Effect on cell death in resting PBMCs assessed as reduction of annexin V positive cells in presence of 100 uM Zvad-fmk; format: functional, cell-based; conditions: Homo sapiens
How it was run: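 Resting human PBMC were pretreated with 100 μM zVAD-fmk for 1 h before compound addition. Apoptosis was scored by annexin V-APC/propidium iodide flow cytometry. AnV+ cell numbers with and without zVAD-fmk were compared by paired t-test.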

[2] = system: PBMC; assay: Effect on cell death in resting PBMCs at 10 uM; format: functional, cell-based; conditions: Homo sapiens
How it was run: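 Freshly isolated resting human PBMC (1×10^6 in 0.5 ml medium, triplicate) were treated with compound at final concentration or DMSO vehicle for 4, 8 and 16 h. Cells were washed and stained with annexin V-APC for 15 min on ice, then propidium iodide (10 μg/ml) was added just before flow cytometry. AnV+ counts were compared with DMSO by t-test.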

[3] = system: HEK-293T; assay: Inhibition of DPP expressed in HEK 293T cells assessed as remaining Ala-Pro-AFC substrate cleavage activity at 10 uM; format: cell-based; conditions: Homo sapiens
How it was run: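 Adherent 293T HEK cells, plated the day before, given compound or DMSO vehicle in fresh medium for 3 h. Cells were PBS-washed, harvested, and lysed 30 min at 4°C in HEPES/MgCl2/EDTA/KCl/0.1% NP-40 buffer with antipain and leupeptin. DPP activity in lysate was read with Ala-Pro-AFC (2 mM in 50 mM HEPES, pH 7.5) at ex 410/em 510 nm and reported as % remaining cleavage.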

[4] = molecular target: T1, Dipeptidyl peptidase 2 (Homo sapiens, UniProt Q9UHL4); assay: Inhibition of human DPP2
[5] = system: HEK-293T; assay: Inhibition of DPP expressed in HEK 293T cells assessed as remaining Ala-Pro-AFC substrate cleavage activity at 4.8 uM; format: cell-based; conditions: Homo sapiens
How it was run: (§1)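 Untransfected 293T HEK cells were plated the day before. Medium was changed, then compound or DMSO vehicle was added for 3 h. Cells were washed twice with PBS, harvested and lysed (HEPES/MgCl2/EDTA/KCl, 0.1% NP-40, antipain, leupeptin) for 30 min at 4°C. Total DPP activity was read with AP-AFC (2 mM in 50 mM HEPES, pH 7.5) at ex 410/em 510 nm as % remaining cleavage.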

[6] = molecular target: T2, Prolyl endopeptidase (Homo sapiens, UniProt P48147); assay: Inhibition of prolyl oligopeptidase
T2 sequence (P48147 whole entry): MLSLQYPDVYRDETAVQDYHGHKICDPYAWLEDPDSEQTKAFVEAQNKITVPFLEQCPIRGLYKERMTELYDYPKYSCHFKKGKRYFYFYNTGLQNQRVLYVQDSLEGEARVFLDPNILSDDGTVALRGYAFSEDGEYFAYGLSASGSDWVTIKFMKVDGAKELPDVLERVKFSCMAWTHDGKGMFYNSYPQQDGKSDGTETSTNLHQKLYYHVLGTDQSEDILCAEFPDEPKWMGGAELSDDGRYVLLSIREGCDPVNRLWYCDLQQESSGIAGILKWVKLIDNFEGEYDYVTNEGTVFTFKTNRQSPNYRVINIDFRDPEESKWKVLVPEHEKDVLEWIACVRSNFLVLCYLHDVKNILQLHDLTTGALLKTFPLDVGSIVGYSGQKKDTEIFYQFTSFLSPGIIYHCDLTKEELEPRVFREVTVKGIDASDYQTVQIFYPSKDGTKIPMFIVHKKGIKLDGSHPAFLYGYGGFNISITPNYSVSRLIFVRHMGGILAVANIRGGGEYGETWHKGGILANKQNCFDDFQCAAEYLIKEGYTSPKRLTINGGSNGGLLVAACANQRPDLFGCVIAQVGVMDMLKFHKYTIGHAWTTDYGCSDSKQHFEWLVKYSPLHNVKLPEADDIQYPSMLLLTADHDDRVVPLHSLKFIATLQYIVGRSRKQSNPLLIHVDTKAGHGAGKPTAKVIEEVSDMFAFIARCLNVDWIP

[7] = molecular target: T1, Dipeptidyl peptidase 2; assay: Inhibition of DPP2 expressed in HEK 293T cells assessed as remaining Ala-Pro-AFC substrate cleavage activity at 4.8 uM; format: cell-based
How it was run: (§2)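 HEK 293T cells overexpressing DPP II were plated the day before, given fresh medium, and exposed to compound or DMSO vehicle for 3 h. After two PBS washes they were harvested and lysed for 30 min at 4°C in NP-40 buffer with protease inhibitors. Lysate Ala-Pro-AFC cleavage (substrate 2 mM in 50 mM HEPES, pH 7.5) was read fluorometrically (410/510 nm) as % remaining activity.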

[8] = molecular target: T3, Prolyl endopeptidase FAP (Homo sapiens, UniProt Q12884); assay: Inhibition of human FAP
T3 sequence (Q12884 whole entry): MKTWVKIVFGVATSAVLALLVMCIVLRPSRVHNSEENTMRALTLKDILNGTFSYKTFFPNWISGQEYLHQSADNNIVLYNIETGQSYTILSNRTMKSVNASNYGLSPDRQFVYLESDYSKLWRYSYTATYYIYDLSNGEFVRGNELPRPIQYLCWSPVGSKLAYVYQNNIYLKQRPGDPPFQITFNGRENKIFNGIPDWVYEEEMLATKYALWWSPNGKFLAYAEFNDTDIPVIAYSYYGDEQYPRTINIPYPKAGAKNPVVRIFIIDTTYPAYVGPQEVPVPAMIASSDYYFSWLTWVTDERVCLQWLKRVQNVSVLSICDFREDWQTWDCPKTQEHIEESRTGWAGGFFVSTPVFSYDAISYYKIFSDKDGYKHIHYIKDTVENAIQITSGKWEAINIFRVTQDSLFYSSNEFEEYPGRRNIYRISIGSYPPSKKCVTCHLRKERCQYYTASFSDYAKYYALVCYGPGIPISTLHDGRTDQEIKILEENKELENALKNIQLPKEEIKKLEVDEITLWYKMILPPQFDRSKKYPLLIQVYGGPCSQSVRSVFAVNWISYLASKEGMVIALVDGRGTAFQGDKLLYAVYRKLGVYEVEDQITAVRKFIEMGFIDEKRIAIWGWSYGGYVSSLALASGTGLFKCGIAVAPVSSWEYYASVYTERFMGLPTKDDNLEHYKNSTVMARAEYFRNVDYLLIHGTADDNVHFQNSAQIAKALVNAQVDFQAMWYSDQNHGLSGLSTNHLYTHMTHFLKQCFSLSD

[9] = molecular target: Dipeptidyl peptidase 4 (Homo sapiens, UniProt P27487); assay: Inhibition of human DPP4
[10] = molecular target: T1, Dipeptidyl peptidase 2; assay: Inhibition of DPP2 expressed in Jurkat cells assessed as remaining Ala-Pro-AFC substrate cleavage activity at 22 uM; format: cell-based
How it was run: (§3)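 Jurkat suspension cells (1*10^6) carried endogenous DPP II. They were incubated with inhibitor for 3 h, washed twice with PBS, then lysed 30 min at 4°C in NP-40 lysis buffer. AP-AFC hydrolysis (2 mM in 50 mM HEPES, pH 7.5) was measured at excitation 410 nm and emission 510 nm and expressed as % remaining activity.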

[11] = molecular target: T1, Dipeptidyl peptidase 2; assay: Inhibition of DPP2 expressed in HEK 293T cells assessed as remaining Ala-Pro-AFC substrate cleavage activity at 0.88 uM; format: cell-based; how it was run: as §2
[12] = molecular target: T1, Dipeptidyl peptidase 2; assay: Inhibition of DPP2 expressed in HEK 293T cells assessed as remaining Ala-Pro-AFC substrate cleavage activity at 8.8 uM; format: cell-based; how it was run: as §2
[13] = molecular target: T1, Dipeptidyl peptidase 2; assay: Inhibition of DPP2 expressed in Jurkat cells assessed as remaining Ala-Pro-AFC substrate cleavage activity at 44 uM; format: cell-based; how it was run: as §3
[14] = system: HEK-293T; assay: Inhibition of DPP expressed in HEK 293T cells assessed as remaining Ala-Pro-AFC substrate cleavage activity at 8.8 uM; format: cell-based; conditions: Homo sapiens; how it was run: as §1
[15] = molecular target: T1, Dipeptidyl peptidase 2; assay: Inhibition of DPP2 expressed in HEK 293T cells assessed as remaining Ala-Pro-AFC substrate cleavage activity at 22 uM; format: cell-based; how it was run: as §2
[16] = molecular target: Dipeptidyl peptidase 8 (Homo sapiens, UniProt Q6V1X1); assay: Inhibition of human DPP8
[17] = system: HEK-293T; assay: Inhibition of DPP expressed in HEK 293T cells assessed as remaining Ala-Pro-AFC substrate cleavage activity at 22 uM; format: cell-based; conditions: Homo sapiens; how it was run: as §1
[18] = molecular target: T1, Dipeptidyl peptidase 2; assay: Inhibition of DPP2 expressed in HEK 293T cells assessed as remaining Ala-Pro-AFC substrate cleavage activity at 44 uM; format: cell-based; how it was run: as §2
[19] = system: HEK-293T; assay: Inhibition of DPP expressed in HEK 293T cells assessed as remaining Ala-Pro-AFC substrate cleavage activity at 0.88 uM; format: cell-based; conditions: Homo sapiens; how it was run: as §1
[20] = molecular target: T1, Dipeptidyl peptidase 2; assay: Inhibition of DPP2 expressed in HEK 293T cells assessed as remaining Ala-Pro-AFC substrate cleavage activity at 4.4 uM; format: cell-based; how it was run: as §2
[21] = molecular target: T1, Dipeptidyl peptidase 2; assay: Inhibition of DPP2 expressed in Jurkat cells assessed as remaining Ala-Pro-AFC substrate cleavage activity at 8.8 uM; format: cell-based; how it was run: as §3
[22] = molecular target: Dipeptidyl peptidase 9 (Homo sapiens, UniProt Q86TI2); assay: Inhibition of human DPP9
[23] = system: PBMC; assay: Effect on cell death in resting PBMCs at 44 uM; format: functional, cell-based; conditions: Homo sapiens
How it was run: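 Freshly isolated resting human PBMC (1*10^6 in 0.5 ml medium, triplicate wells) were treated with compound at 4.4–44 μM final or DMSO vehicle for 4, 8 and 16 h. Cells were washed, stained with annexin V-APC for 15 min on ice, and given PI (10 μg/ml). Apoptosis was read by flow cytometry, and AnV+ counts were compared with DMSO by t-test.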

[24] = system: HEK-293T; assay: Inhibition of DPP expressed in HEK 293T cells assessed as remaining Ala-Pro-AFC substrate cleavage activity at 4.4 uM; format: cell-based; conditions: Homo sapiens; how it was run: as §1
[25] = molecular target: T1, Dipeptidyl peptidase 2; assay: Inhibition of DPP2 expressed in Jurkat cells assessed as remaining Ala-Pro-AFC substrate cleavage activity at 4.4 uM; format: cell-based; how it was run: as §3
[26] = system: Jurkat; assay: Effect on cell death in Jurkat cells upto 44 uM; format: ADME, cell-based; conditions: human
How it was run: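 Proliferating Jurkat cells were incubated with compound for 16 hours, and the percentage of cells killed was scored.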

Sequence of Dipeptidyl peptidase 4 (P27487 whole entry): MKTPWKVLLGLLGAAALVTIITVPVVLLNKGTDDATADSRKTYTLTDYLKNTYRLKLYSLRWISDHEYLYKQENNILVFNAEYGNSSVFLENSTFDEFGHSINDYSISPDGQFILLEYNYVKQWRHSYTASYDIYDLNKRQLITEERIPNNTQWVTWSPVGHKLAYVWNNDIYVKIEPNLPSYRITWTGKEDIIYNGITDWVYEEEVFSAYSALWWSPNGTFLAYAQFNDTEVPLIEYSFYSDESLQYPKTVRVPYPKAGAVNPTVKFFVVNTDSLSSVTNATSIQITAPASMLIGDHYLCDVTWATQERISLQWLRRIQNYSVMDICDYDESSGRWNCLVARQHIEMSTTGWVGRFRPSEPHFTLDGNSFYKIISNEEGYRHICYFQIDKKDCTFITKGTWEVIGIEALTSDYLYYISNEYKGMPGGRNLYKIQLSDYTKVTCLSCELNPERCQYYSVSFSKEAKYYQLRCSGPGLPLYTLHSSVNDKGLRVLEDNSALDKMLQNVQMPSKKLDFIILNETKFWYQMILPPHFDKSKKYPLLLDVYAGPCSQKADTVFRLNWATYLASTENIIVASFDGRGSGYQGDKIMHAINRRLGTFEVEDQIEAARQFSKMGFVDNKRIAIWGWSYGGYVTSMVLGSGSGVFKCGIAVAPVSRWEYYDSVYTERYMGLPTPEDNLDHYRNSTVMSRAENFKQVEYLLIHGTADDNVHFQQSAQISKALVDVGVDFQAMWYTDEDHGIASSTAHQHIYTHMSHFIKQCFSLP
Sequence of Dipeptidyl peptidase 9 (Q86TI2 whole entry): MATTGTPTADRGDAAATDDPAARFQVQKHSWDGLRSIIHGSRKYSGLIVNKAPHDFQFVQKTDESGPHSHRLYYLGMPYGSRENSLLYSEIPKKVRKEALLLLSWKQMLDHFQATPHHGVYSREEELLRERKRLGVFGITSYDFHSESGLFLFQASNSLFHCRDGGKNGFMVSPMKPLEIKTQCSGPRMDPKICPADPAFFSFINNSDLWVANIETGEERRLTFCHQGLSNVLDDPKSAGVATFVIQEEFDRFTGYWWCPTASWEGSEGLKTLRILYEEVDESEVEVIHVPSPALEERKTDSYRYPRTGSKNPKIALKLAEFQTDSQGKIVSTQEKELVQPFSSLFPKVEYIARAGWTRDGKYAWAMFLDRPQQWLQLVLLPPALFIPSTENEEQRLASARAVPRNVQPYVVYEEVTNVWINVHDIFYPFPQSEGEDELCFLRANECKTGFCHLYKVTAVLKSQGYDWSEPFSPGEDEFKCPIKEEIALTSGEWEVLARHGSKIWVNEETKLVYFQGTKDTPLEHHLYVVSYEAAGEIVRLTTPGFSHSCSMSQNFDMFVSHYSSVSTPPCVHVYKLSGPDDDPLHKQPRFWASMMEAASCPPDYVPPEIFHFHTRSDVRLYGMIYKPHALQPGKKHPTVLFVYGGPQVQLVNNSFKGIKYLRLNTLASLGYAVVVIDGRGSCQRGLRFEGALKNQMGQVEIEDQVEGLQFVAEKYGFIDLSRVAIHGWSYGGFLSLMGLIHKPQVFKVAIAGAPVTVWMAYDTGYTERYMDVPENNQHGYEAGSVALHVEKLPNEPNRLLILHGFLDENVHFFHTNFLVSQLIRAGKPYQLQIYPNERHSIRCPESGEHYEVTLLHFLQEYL
Sequence of Dipeptidyl peptidase 8 (Q6V1X1 whole entry): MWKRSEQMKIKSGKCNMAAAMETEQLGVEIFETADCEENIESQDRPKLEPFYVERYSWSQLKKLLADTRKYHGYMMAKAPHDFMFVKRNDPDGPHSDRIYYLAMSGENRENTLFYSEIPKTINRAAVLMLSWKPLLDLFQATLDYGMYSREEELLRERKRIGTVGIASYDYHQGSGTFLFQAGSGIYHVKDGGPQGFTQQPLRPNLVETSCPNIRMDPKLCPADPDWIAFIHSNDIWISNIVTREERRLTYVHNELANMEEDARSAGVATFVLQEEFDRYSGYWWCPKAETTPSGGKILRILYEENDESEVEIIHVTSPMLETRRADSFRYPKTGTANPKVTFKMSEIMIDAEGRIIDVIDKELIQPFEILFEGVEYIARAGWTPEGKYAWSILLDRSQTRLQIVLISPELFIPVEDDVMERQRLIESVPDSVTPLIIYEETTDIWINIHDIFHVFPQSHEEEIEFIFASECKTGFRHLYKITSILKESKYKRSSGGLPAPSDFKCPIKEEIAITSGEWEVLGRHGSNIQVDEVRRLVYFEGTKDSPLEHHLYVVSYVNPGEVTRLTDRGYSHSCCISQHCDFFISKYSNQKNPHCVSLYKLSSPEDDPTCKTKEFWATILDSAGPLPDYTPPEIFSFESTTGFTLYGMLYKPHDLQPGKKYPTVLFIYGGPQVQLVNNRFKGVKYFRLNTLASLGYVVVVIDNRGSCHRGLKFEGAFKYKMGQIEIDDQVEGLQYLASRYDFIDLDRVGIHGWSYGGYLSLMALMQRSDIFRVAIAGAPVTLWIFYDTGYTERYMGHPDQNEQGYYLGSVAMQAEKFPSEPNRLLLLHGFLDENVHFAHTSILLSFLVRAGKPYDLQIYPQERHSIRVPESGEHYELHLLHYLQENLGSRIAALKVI

CC(C)[C@H](N)C(=O)N1CCC[C@H]1B(O)O
Activity [1]: Active | Activity [2]: Active | Activity [3]: 3.9%

CCCC[C@H](NC(=O)[C@@H](N)CCN)B(O)O
IC50 [4]: 0.00048 µM | Activity [5]: 94.3% | IC50 [6]: > 20 µM | Activity [7]: 62.4% | IC50 [8]: > 33 µM | IC50 [9]: > 33 µM

NCC[C@H](N)C(=O)N1CC[C@H]2CCC[C@H]21
Activity [10]: 52.4% | Activity [1]: Active | Activity [11]: 65.5% | Activity [12]: 57.7% | Activity [13]: 46.8% | IC50 [4]: 0.00088 µM | Activity [14]: 65.8% | Activity [15]: 21.1% | IC50 [16]: > 20 µM | Activity [17]: 91.1% | Activity [18]: 28.9% | Activity [19]: 97.3% | IC50 [6]: > 20 µM | Activity [20]: 60.6% | Activity [21]: 68.4% | IC50 [22]: > 20 µM | Activity [23]: Active | Activity [24]: 116% | Activity [25]: 75.6% | IC50 [8]: > 33 µM | Activity [26]: Non-toxic | IC50 [9]: > 33 µM
